Test results published in ChEMBL document CHEMBL3526015, “Metabolism of the c-Fos/activator protein-1 inhibitor T-5224 by multiple human UDP-glucuronosyltransferase isoforms” (Drug Metab Dispos, 2011).

What was measured:
Liver microsome [1] = assay: Drug metabolism in human liver microsomes assessed as T-5224 hydroxyl O-glucuronide formation after 10 to 60 mins by HPLC method; assay type: ADME
Method in brief: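 Pooled liver (0.5 mg protein/mL) or intestinal (0.25 mg protein/mL) microsomes in 50 mM Tris-HCl pH 7.5, 8 mM MgCl2, alamethicin, 2% DMSO. T-5224 at 1–50 μM, 5 min preincubation at 37°C, started with 2 mM UDPGA. Incubated 10 min, or 20 min for intestinal microsomes at 1–5 μM. Acetonitrile stop, glucuronides by HPLC at 290 nm. Triplicates fitted to a substrate-inhibition model.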

Liver microsome [2] = assay: Drug metabolism in human liver microsomes assessed as T-5224 acyl O-glucuronide formation per mg protein after 10 to 60 mins by HPLC method; assay type: ADME
Method in brief: (§1)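 Pooled liver microsomes (0.5 mg/mL) were incubated 10 min. Pooled intestinal microsomes (0.25 mg/mL) ran 10 min at T-5224 10–50 μM and 20 min at 1–5 μM. Buffer was 50 mM Tris-HCl pH 7.5 with 8 mM MgCl2, alamethicin and 2 mM UDPGA, at 37°C, in triplicate. Glucuronides G2/G3 were read by HPLC at 290 nm and fitted for Vmax/Km.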

[3] = biological target: T1, UDP-glucuronosyltransferase 1A1 (Homo sapiens, UniProt P22309); assay: Substrate inhibition of human UGT1A1-mediated T-5224 acyl O-glucuronide formation after 10 to 60 mins in presence of UDP-glucuronic acid by HPLC method; assay type: ADME
T1 sequence (P22309 whole entry): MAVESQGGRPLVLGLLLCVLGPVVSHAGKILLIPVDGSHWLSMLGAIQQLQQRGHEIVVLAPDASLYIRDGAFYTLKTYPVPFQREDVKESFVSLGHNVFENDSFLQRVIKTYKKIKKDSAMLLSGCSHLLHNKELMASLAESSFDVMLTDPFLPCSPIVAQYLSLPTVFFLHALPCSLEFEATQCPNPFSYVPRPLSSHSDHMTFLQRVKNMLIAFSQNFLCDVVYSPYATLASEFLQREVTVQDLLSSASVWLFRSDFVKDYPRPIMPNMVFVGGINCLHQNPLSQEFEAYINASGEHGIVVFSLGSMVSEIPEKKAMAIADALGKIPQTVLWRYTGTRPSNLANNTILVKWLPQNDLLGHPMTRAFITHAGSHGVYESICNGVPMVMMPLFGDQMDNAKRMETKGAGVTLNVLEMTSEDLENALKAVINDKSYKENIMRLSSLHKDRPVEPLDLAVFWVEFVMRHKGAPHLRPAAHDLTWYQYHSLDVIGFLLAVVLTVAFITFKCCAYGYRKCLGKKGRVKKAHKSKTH
Method in brief: (§2)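 Recombinant human UGT1A1, UGT1A3 or UGT1A8 from baculovirus-infected insect cells (0.1 mg protein/mL) in 50 mM Tris-HCl pH 7.5, 8 mM MgCl2, alamethicin, 2% DMSO. T-5224 at 1–50 μM with 2 mM UDPGA for 60 min at 37°C. HPLC with UV at 290 nm. Triplicates fitted to a substrate-inhibition model. kcat uses UGT content quantified by immunoblot against recombinant UGT1A1/UGT2B4 standards.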

[4] = biological target: T1, UDP-glucuronosyltransferase 1A1; assay: Drug metabolism assessed as Vmax/Km ratio for human UGT1A1-mediated T-5224 acyl O-glucuronide formation per mg protein after 10 to 60 mins in presence of UDP-glucuronic acid by HPLC method; assay type: ADME; conditions: recombinant enzyme
Method in brief: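 Kinetics used recombinant UGT1A1, 1A3 or 1A8 (0.1 mg protein/mL) with T-5224 at 1–50 μM, 2 mM UDPGA and 60 min at 37°C, in triplicate. G2/G3 were measured by HPLC at 290 nm and fitted to a substrate-inhibition model (Vmax, Km, Ksi). UGT content was quantified by immunoblot, and kcat = Vmax/E0 was derived from it.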

Liver microsome [5] = assay: Drug metabolism in human liver microsomes assessed as T-5224 acyl O-glucuronide formation at 10 uM after 10 mins in presence of beta-estradiol by HPLC method; assay type: ADME
Method in brief: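 Pooled human liver microsomes or recombinant UGT1A1 were incubated with 10 μM T-5224, 2 mM UDPGA and β-estradiol at 0–500 μM (2% DMSO), in Tris-HCl/MgCl2/alamethicin buffer. Incubation was 10 min (liver microsomes) or 60 min (UGT1A1) at 37°C. G2/G3 were read by HPLC at 290 nm, as mean ± SD, n = 3.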

[6] = biological target: T2, UDP-glucuronosyltransferase 1A3 (Homo sapiens, UniProt P35503); assay: Substrate inhibition of human UGT1A3-mediated T-5224 acyl O-glucuronide formation after 10 to 60 mins in presence of UDP-glucuronic acid by HPLC method; assay type: ADME; method in brief: as §2
T2 sequence (P35503 whole entry): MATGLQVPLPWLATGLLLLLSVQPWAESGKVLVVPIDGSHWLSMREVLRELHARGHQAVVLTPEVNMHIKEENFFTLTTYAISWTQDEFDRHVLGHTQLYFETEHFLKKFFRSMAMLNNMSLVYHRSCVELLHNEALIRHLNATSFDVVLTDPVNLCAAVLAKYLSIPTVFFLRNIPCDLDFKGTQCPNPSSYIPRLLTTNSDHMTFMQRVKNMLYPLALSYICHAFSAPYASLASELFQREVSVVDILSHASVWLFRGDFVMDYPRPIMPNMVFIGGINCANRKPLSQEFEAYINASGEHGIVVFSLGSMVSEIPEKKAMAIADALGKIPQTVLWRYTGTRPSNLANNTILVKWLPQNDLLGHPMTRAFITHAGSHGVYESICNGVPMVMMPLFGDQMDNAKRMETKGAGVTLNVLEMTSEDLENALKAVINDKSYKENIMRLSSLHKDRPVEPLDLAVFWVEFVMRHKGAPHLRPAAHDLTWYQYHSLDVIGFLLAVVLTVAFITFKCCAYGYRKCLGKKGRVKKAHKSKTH

[7] = Drug metabolism in human intestinal microsomes assessed as T-5224 acyl O-glucuronide formation per mg protein after 10 to 60 mins by HPLC method; assay type: ADME, Intestine, Microsome; method in brief: as §1
[8] = Drug metabolism in human intestinal microsomes assessed as Vmax/Km ratio for T-5224 acyl O-glucuronide formation per mg protein after 10 to 60 mins by HPLC method; assay type: ADME, Intestine, Microsome; method in brief: as §1
[9] = biological target: T2, UDP-glucuronosyltransferase 1A3; assay: Substrate inhibition of human UGT1A3-mediated T-5224 hydroxyl O-glucuronide formation after 10 to 60 mins in presence of UDP-glucuronic acid by HPLC method; assay type: ADME; method in brief: as §2
Liver microsome [10] = assay: Drug metabolism in pooled human liver microsomes assessed as T-5224 hydroxyl O-glucuronide formation at 10 uM after 10 mins by HPLC method; assay type: ADME
Method in brief: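 T-5224 at 10 μM incubated for 10 min at 37°C with UDPGA (2 mM) in pooled liver (0.5 mg protein/mL) or intestinal (0.25 mg protein/mL) microsomes. Buffer was 50 mM Tris-HCl pH 7.5 with 8 mM MgCl2 and alamethicin, after 5 min preincubation. Stopped with acetonitrile; glucuronides quantified by HPLC at 290 nm.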

[11] = Drug metabolism in human intestinal microsomes assessed as Vmax/Km ratio for T-5224 hydroxyl O-glucuronide formation per mg protein after 10 to 60 mins by HPLC method; assay type: ADME, Intestine, Microsome; method in brief: as §1
[12] = biological target: T1, UDP-glucuronosyltransferase 1A1; assay: Substrate inhibition of human UGT1A1-mediated T-5224 hydroxyl O-glucuronide formation after 10 to 60 mins in presence of UDP-glucuronic acid by HPLC method; assay type: ADME; method in brief: as §2

O=C(O)CCc1cc(C(=O)c2ccc(OC3CCCC3)cc2O)ccc1OCc1ccc2c(O)noc2c1
Km (Liver microsome [1]): 15.7 µM
Vmax (Liver microsome [2]): 217 pmol/min
Ki [3]: 1.54 µM
Vmax/Km [4]: 83.9 µL/min
Drug metabolism (Liver microsome [5]): metabolite_not_detected
Ki [6]: 13.5 µM
Vmax [7]: 241 pmol/min
Vmax/Km [8]: 40.9 µL/min
Ki [9]: 2.55 µM
Drug metabolism (Liver microsome [10]): metabolite_detected
Vmax/Km [11]: 34.6 µL/min
Ki [12]: 4.67 µM
